Calls of active or inactive are those of the source. The calls are words filed in the database; no cut-off is given here.

In assay [1] the test system is SCC-25. The assay can be described thus: Synergistic antiproliferative activity against human SCC25 cells assessed as combination index at 0.005 uM preincubated for 1 hr followed by irradiation with 10 Gy IR and measured after 6 days by MTT assay. It is filed as functional. In a few lines: (§1)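 Combination index was calculated by the Chou–Talalay median-effect method from the 6-day MTT viability data of the single-plate compound/X-ray (2.5, 5, 10 Gy) design. CI < 1 denotes synergy, CI = 1 additivity and CI > 1 antagonism.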
For orientation: Tetrazolium dyes change colour on reduction, which living cells bring about.

Assay [2] concerns FaDu. The assay can be described thus: Synergistic antiproliferative activity against human FADU cells assessed as combination index at 0.05 uM preincubated for 1 hr followed by irradiation with 2.5 Gy IR and measured after 6 days by MTT assay. It is filed as functional. In a few lines:
as §1

The test system of assay [3] is SCC-25. In words: Synergistic antiproliferative activity against human SCC25 cells assessed as combination index at 0.5 uM preincubated for 1 hr followed by irradiation with 2.5 Gy IR and measured after 6 days by MTT assay. Format: functional. In a few lines: (§2)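 SCC-25 cells grown in DMEM with 10% FBS at 37 °C, 5% CO2, seeded 1000 cells/well in 96-well plates and left 24 h. Drug in DMSO, diluted in complete medium, added 1 h before X-irradiation. A movable 5 mm lead shield gave 0, 2.5, 5 or 10 Gy on one plate. After 6 days, MTT readout at 570 nm. Combination index by Chou–Talalay from viability data.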

The test system of assay [4] is SCC-25. In words: Synergistic antiproliferative activity against human SCC25 cells assessed as combination index at 0.005 uM preincubated for 1 hr followed by irradiation with 2.5 Gy IR and measured after 6 days by MTT assay. It is filed as functional. In a few lines:
as §2

Assay [5] has as its system SCC-25. In words: Synergistic antiproliferative activity against human SCC25 cells assessed as fractional inhibition at 0.005 uM preincubated for 1 hr followed by irradiation with 5 Gy IR and measured after 6 days by MTT assay (reference value: 0.133). It is filed as functional. In a few lines: (§3)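 SCC-25 cells seeded 1000/well in 96-well plates in DMEM/10% FBS and left 24 h. Drug or vehicle added, then after 1 h X-irradiated to 2.5, 5 or 10 Gy on one plate using a shifted lead shield. Plates incubated 6 days, then MTT (0.5 mg/mL, 45 min), DMSO solubilisation, absorbance at 570 nm. Fractional inhibition = 1 − fraction of surviving cells.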

Assay [6] relates to FaDu. In words: Antiproliferative activity against human FADU cells assessed as reduction in cell viability at 1 uM after 6 days by MTT assay relative to control. Format: functional. To be noted: 144 h. In a few lines: (§4)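 FaDu or SCC-25 cells were grown in DMEM with 10% FBS at 37 °C and 5% CO2. They were seeded at 1000 cells/well in 96-well plates for 24 h, then dosed with compound (fresh DMSO stock diluted in medium) or vehicle. After 1 h, X-rays were given with a sliding 5 mm lead shield, so one plate held 0, 2.5, 5 and 10 Gy columns. After 6 days, MTT (0.5 mg/mL, 45 min) was added, then DMSO, and A570 was read. Values were normalised to the unirradiated vehicle control. Fractional inhibition = 1 − surviving fraction.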

Assay [7] deals with SCC-25. In words: Synergistic antiproliferative activity against human SCC25 cells assessed as fractional inhibition at 0.005 uM preincubated for 1 hr followed by irradiation with 2.5 Gy IR and measured after 6 days by MTT assay (reference value: 0.011). Format: functional. In a few lines: as §3
Assay [8] has as its system SCC-25. The assay can be described thus: Synergistic antiproliferative activity against human SCC25 cells assessed as combination index at 5 uM preincubated for 1 hr followed by irradiation with 2.5 Gy IR and measured after 6 days by MTT assay. It is filed as functional. In a few lines: as §2
The subject of assay [9] is FaDu. The assay can be described thus: Synergistic antiproliferative activity against human FADU cells assessed as fractional inhibition at 0.05 uM preincubated for 1 hr followed by irradiation with 5 Gy IR and measured after 6 days by MTT assay (reference value: 0.097). It is filed as functional. In a few lines: as §4
Assay [10] deals with SCC-25. The assay can be described thus: Synergistic induction of cell cycle arrest in human SCC25 cells at 0.5 uM followed by irradiation with 5Gy IR incubated for 6 hrs by propidium iodide staining based flow cytometry. It is filed as functional. In a few lines: (§5)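 FaDu or SCC-25 cells, untreated, given 5 Gy IR, drug, or drug plus 5 Gy. Cell-cycle distribution by propidium iodide staining and flow cytometry at 6 h and 24 h after treatment. G0/G1, S and G2/M fractions compared with control by t test.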
On the technique in general: In flow cytometry, cells or beads pass a laser one at a time.

The subject of assay [11] is FaDu. In words: Synergistic antiproliferative activity against human FADU cells assessed as combination index at 5 uM preincubated for 1 hr followed by irradiation with 10 Gy IR and measured after 6 days by MTT assay. Format: functional. In a few lines: as §1
For assay [12], the system named is SCC-25. In words: Antiproliferative activity against human SCC25 cells assessed as reduction in cell viability at 1 uM after 6 days by MTT assay relative to control. Format: functional, cell-based. In a few lines:
as §4

Assay [13] concerns FaDu. The assay can be described thus: Synergistic antiproliferative activity against human FADU cells assessed as fractional inhibition at 5 uM preincubated for 1 hr followed by irradiation with 5 Gy IR and measured after 6 days by MTT assay (reference value: 0.097). Format: functional. In a few lines:
as §4

Assay [14] concerns FaDu. The assay can be described thus: Inhibition of colony formation in human FADU cells incubated for 10 to 14 days by crystal violet staining based assay. It is filed as functional, cell-based.
Assay [15] relates to SCC-25. The assay can be described thus: Antiproliferative activity against human SCC25 cells assessed as fractional inhibition at 5 uM after 6 days in absence of irradiation by MTT assay. It is filed as functional. In a few lines: as §4
The subject of assay [16] is FaDu. The assay can be described thus: Synergistic antiproliferative activity against human FADU cells assessed as fractional inhibition at 0.5 uM preincubated for 1 hr followed by irradiation with 2.5 Gy IR and measured after 6 days by MTT assay (reference value: 0.131). Format: functional. In a few lines:
as §4

Assay [17] deals with FaDu. The assay can be described thus: Selectivity ratio of IC50 for antiproliferative activity against human FADU cells assessed as reduction in colony formation unit to IC50 for antiproliferative activity against human FADU cells assessed as reduction in colony formation unit followed by irradiation with 5 Gy IR. Format: functional.
Assay [18] deals with FaDu. In words: Antiproliferative activity against human FADU cells assessed as fractional inhibition at 0.5 uM after 6 days in absence of irradiation by MTT assay. It is filed as functional. In a few lines:
as §4

The test system of assay [19] is SCC-25. In words: Synergistic induction of cell cycle arrest in human SCC25 cells assessed as decrease in accumulation at S phase at 0.5 uM followed irradiation with 5Gy IR incubated for 24 hrs by propidium iodide staining based flow cytometry. Format: functional. In a few lines: as §5
The subject of assay [20] is SCC-25. In words: Synergistic induction of cell cycle arrest in human SCC25 cells assessed as increase in accumulation at G2/M phase at 0.5 uM followed irradiation with 5Gy IR incubated for 24 hrs by propidium iodide staining based flow cytometry. Format: functional. In a few lines: as §5
The test system of assay [21] is FaDu. The assay can be described thus: Synergistic antiproliferative activity against human FADU cells assessed as fractional inhibition at 0.5 uM preincubated for 1 hr followed by irradiation with 5 Gy IR and measured after 6 days by MTT assay (reference value: 0.097). It is filed as functional. In a few lines: as §4
The subject of assay [22] is FaDu. The assay can be described thus: Antiproliferative activity against human FADU cells assessed as fractional inhibition at 0.005 uM after 6 days in absence of irradiation by MTT assay. It is filed as functional. In a few lines:
as §4

Assay [23] concerns SCC-25. The assay can be described thus: Synergistic induction of apoptosis in human SCC25 cells assessed as increase in caspase at 0.5 uM followed by irradiation with 5 Gy IR incubated for 48 hrs by luminescence based analysis. It is filed as functional, cell-based.
Assay [24] relates to FaDu. The assay can be described thus: Synergistic induction of apoptosis in human FADU cells at 0.5 uM followed irradiation with 5Gy IR by annexin V FITC and propidium iodide staining based flow cytometry. Conditions: TDE = time-dependent effect. Format: functional, cell-based. In a few lines:
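FaDu or SCC-25 cells, untreated, given 5 Gy IR, drug, or both. Apoptotic cells measured by annexin V flow cytometry 48 h after treatment. Percentage compared with control by t test.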

`COc1ccc2c(c1)N(CCO)C1=C(C(=O)OC1)C2c1ccccc1` (centres undefined): the CI was determined as 1.021 in [1]; 0.234 in [2]; 0.386 in [3]; 1.216 in [4]; 1.244 in [8]; 0.314 in assay [11]. In addition, the “fractional inhibitory concentration index (FICI)” value in assay [5] came out at 0.157; in assay [7], 0.015; in assay [9], 0.239; in assay [13] it was 0.633; in assay [15], 0.744; in [16], 0.443. In addition, the “fractional inhibitory concentration index (FICI)” value in assay [18] is on record as 0.264; in assay [21] it was 0.425; in assay [22], 0.145. For the same molecule, in assay [6], the inhibition (commonly the percentage by which the read-out fell short of the control) at 1 µM was found to be 20%. The result in assay [10] was inactive. Moreover, the inhibition entry in [12] is “inactive”. Moreover, in assay [14], the IC50 (usually the concentration that inhibits the measured activity by half) was determined as 6.5 µM. Besides, the “Ratio IC50” value in assay [17] stood at 13. For the same molecule, the result in [19] and in [23] was Active. For the same molecule, the “fold change (FC)” value in [20] amounted to 2. Also, the Activity entry in assay [24] is “Tde”.
